# Screens (PubChem BioAssay)
# NPY-Y2 PAM-ag: NPY-Y2 potentiators or agonists, primary screen, cell-based; cells expressing NPY-Y2, potentiator/agonist read-out; activation, % at 3.6 µM; hit rate 0.45% among 220,000; in the data active = activation above about 27%;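 also: cells stimulated with NPY near EC25 plus isoproterenol at EC100; 0% = vehicle plus submaximal agonist and 100% = vehicle plus saturating agonist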
# NPY-Y2 antag: NPY-Y2 receptor antagonists, primary screen, cell-based; NPY-Y2 expressing cells, antagonist mode; Neuropeptide Y receptor type 2 (Homo sapiens), P49146; hit rate 0.99% among 140,000; inhibition, % at 2.7 µM; in the data active = inhibition above about 17%;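 also: 0% = vehicle with agonist challenge and 100% = reference antagonist with challenge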
# NPY1 pot ag: NPY-Y1 receptor potentiators or agonists, primary screen, cell-based; Neuropeptide Y receptor type 1 (Homo sapiens), P25929; NPY-Y1 expressing cells, potentiator/agonist activation; activation, % at 3.6 µM; hit rate 0.37% among 220,000; AID 1304, 2008; in the data active = activation above about 33%, passing the limit was not always enough;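 also: cells stimulated with NPY at EC10 then isoproterenol at EC100; 0% = low agonist plus stimulus and 100% = saturating agonist plus stimulus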
# Target sequence (P25929 whole entry, looked up): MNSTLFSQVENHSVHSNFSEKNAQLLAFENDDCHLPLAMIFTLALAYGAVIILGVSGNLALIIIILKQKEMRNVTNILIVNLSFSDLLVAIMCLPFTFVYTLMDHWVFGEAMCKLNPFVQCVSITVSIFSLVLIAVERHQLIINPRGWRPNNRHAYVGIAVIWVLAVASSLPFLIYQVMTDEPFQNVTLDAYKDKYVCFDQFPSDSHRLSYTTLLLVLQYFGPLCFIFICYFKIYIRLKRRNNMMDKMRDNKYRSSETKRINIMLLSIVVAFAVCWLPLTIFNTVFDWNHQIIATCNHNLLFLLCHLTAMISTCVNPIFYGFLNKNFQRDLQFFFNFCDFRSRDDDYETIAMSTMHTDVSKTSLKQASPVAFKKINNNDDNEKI
# m-calpain inh: inhibitors of pig calpain II, primary screen, biochemical, fluorogenic peptide substrate, 1536-well; purified calpain II, 30 min; inhibition, % at 16 µM; hit rate 0.37% among 220,000;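 active = inhibition above about 50%, limit read from the data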
# NPY-Y1 antag: NPY-Y1 receptor antagonists, primary screen, cell-based; HEK293-CNG Y1 cells, membrane potential fluorescence; NPY at EC95, then isoproterenol; inhibition, % at 3.6 µM; hit rate 1% among 200,000;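 active = inhibition above the campaign mean inhibition of all tested compounds plus 3 SD, cut at about 20% in these data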;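 also: 0% = DMSO wells given NPY plus isoproterenol and 100% = isoproterenol alone without NPY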
#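 Benchmarks – high control isoproterenol alone, low control NPY with isoproterenol · Material – HEK293 Y1/CNG channel cell line · Times – dye 3 h, compound 60 min room temperature, stimulation 45 min · Probe or stimulus – NPY (25 nM), isoproterenol (1 µM), Ro 20-1724 (25 µM) · Evaluation – % inhibition of NPY effect · Signal – fluorescence, membrane potential probe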
# Tb hexokinase: Trypanosoma brucei hexokinase 1 inhibitors, primary screen, biochemical, G6PDH-coupled NADH absorbance, MLSCN library | hexokinase 1 [Trypanosoma brucei] | recombinant TbHK1, G6PDH-coupled NADH A340 | inhibition, % at 10 µM | hit rate 0.11% among 220,000 | AID 1430, 2008;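 active = inhibition of 50% or more in the single-dose primary screen; inactive = inhibition below 50%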
# G6PDH counter: Leuconostoc G6PDH inhibition, confirmation, counter-screen for TbHK1 inhibitor project, biochemical, DPI cherry-picked compounds, single concentration; shares compounds with Tb hexokinase; purified G6PDH, NADH absorbance, 1 h; inhibition, % at 10 µM; hit rate 7% among 210; AID 2516, 2010;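 active = at least 50% inhibition in the glucose-6-phosphate dehydrogenase coupled counterscreen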
# TbHK1 rescreen: TbHK1 inhibitor retest, confirmation, biochemical, DPI cherry-picked primary actives. shares compounds with Tb hexokinase. recombinant TbHK1, G6PDH-coupled NADH A340 absorbance. inhibition, % at 10 µM. hit rate 10% among 210. AID 2560, 2010;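 active = inhibition of at least 50% in both of the two screening runs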;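 also: 0% and 100% set by the maximum and minimum signal control wells on each plate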
# An asterisk follows results filed as active; nt = no result shown. Compounds with a hit are over-represented: about 2.3% of the library has one in this group of screens.
SMILES,NPY-Y2 PAM-ag,NPY-Y2 antag,NPY1 pot ag,m-calpain inh,NPY-Y1 antag,Tb hexokinase,G6PDH counter,TbHK1 rescreen
CCN(CC)c1ccc2cc(-c3nc4ccccc4[nH]3)c(=O)oc2c1,8,0,-6,5,9,68*,111*,84*
O=C(NCC1OCCCN1S(=O)(=O)c1cc(F)ccc1F)C(=O)NC1CCCCC1 (configuration not stated),5,nt,10,-22,0,2,nt,nt
c1ccc(-c2cnc(-c3ccccc3)nc2)cc1,7,3,5,-44,-7,59*,-32,-23
CCOC1(C)OCC(=O)[C@]2(CCC3C4CCC5=CC(=O)C=CC5(C)C4C(=O)CC32C)O1 (some centres not stated),0,1,10,8,-1,-2,nt,nt
CC(=O)Nc1ccc(NC(=O)C2CC(=O)N(c3cccc(C)c3C)C2)cc1 (configuration not stated),-13,-2,-28,-21,4,51*,-7,-1
C#CCOCCOCCOCCNc1nc(N2CCN(C(=O)C(Cc3cc4ccccc4[nH]3)n3cc(C(N)Cc4ccc(O)cc4)nn3)CC2)nc(N2CCN(C(=O)C(Cc3cc4ccccc4[nH]3)n3cc(C(N)Cc4ccc(O)cc4)nn3)CC2)n1 (configuration not stated),-7,nt,-4,-37,3,53*,88*,20
CC(C)Cc1cc(CN2CCC(CO)(Cc3ccccc3)CC2)[nH]n1,-40,nt,-10,7,nt,2,nt,nt
O=C1CSC(c2ccccn2)N1c1ccccc1 (configuration not stated),-5,-1,-13,-1,0,61*,0,2
CCOC(=O)Cc1csc(-n2sc3ccccc3c2=O)n1,-1,-1,0,-68,-5,66*,-22,69*
COc1ccc(S(=O)(=O)N2CCCCC2)cc1NC(=O)c1ccc2c(c1)OCO2,10,7,-4,16,0,33,nt,nt
CCNC(=O)NC(=O)CSc1ccc(NC(C)=O)cc1,-1,-1,4,23,3,74*,-7,0
O=C(CN1CCN(Cc2ccccc2)CC1)N1CCCc2c1c(=O)oc1ccc(O)cc21,-18,0,-22,21,12,54*,8,-26
CCCOc1ccc(C(CC(=O)O)NC(=O)C23CC4CC(CC(C4)C2)C3)cc1 (configuration not stated),8,4,-2,-1,10,60*,-30,2
O=C(Nc1cccc(N=Cc2cc(Cl)cc(Br)c2O)c1)c1ccco1,-5,7,-9,-26,5,24,nt,nt
CC(C)N(C(=O)c1ccc(C(=O)Nc2ccc([N+](=O)[O-])cc2)cc1)C(C)C,-9,nt,-4,2,1,56*,4,-2
COC(=O)C1C(c2ccccc2)C(C(=O)N2CCN(C)CC2)C1c1ccccc1 (configuration not stated),-10,4,-15,6,1,53*,-10,-14
CNc1ccccc(-c2ccc3ccccc3n2)c1=O,16,1,10,-7,7,-9,nt,nt
Cc1cc(C(=O)NNS(=O)(=O)c2ccc(C(C)(C)C)cc2)nn1C(C)(C)C,7,nt,-27,4,nt,52*,-6,4
c1ccc(CCC2CCCCN2Cc2nc(C3CC3)no2)cc1 (configuration not stated),17,nt,-3,3,3,5,nt,nt
CCOC(=O)NC(NC(=O)OCC)C(=O)c1ccccc1,8,0,-7,-28,-5,65*,-5,-1
O=C(Nc1ccccc1)c1ccc(S(=O)(=O)NCc2ccco2)cc1,8,2,-4,-2,-2,6,nt,nt
O=[N+]([O-])c1cccc(-c2csc(N/N=C/c3cccc(O)c3)n2)c1,22,nt,28,-88,1,-9,nt,nt
O=C(NCc1cccnc1)/C(=C\c1ccc(-c2ccc(Br)cc2)o1)S(=O)(=O)c1ccccc1,-24,7,-57,-76,12,-28,nt,nt
O=C(C[n+]1ccccc1)Nc1ccccc1C(=O)O,4,nt,15,3,6,-2,nt,nt
COc1ccccc1Cn1c(-c2ccccc2OC)nc2ccccc21,-10,8,20,21,-1,-4,nt,nt
SMILES,NPY-Y2 PAM-ag,NPY-Y2 antag,NPY1 pot ag,m-calpain inh,NPY-Y1 antag,Tb hexokinase,G6PDH counter,TbHK1 rescreen
C=CCn1c(SCC(=O)NCC(=O)OCC)nnc1-c1ccccn1,-8,-1,-9,5,1,50*,3,1
C=CCn1c(=O)[nH]c2cc(C(=O)N3CC=C(c4ccccc4)CC3)ccc2c1=O,0,nt,-19,-60,5,1,nt,nt
Fc1ccccc1Nc1nc2c(s1)CCc1ccccc1-2,4,0,2,10,9,20,nt,nt
Cc1n[nH]c(=O)nc1NC(C)c1ccccc1 (configuration not stated),-18,2,-15,4,1,51*,-2,2
COc1ccc(CCNC(=O)Cn2nnc(-c3ccc(N4CCOCC4)cc3)n2)cc1OC,12,0,3,-37,-2,51*,-19,-17
Nc1nc(Nc2ccccc2)nc(NCc2ccccc2)c1[N+](=O)[O-],23,nt,17,13,nt,-18,nt,nt
CC(C)CCOCC(=O)Nc1cccc(C(=O)O)c1,1,2,14,5,-1,0,nt,nt
CCNC(=O)OCc1cn(-c2ccccc2)nn1,2,nt,1,-6,-1,-3,nt,nt
Cc1cc2cc(CNC(=O)NC3CCCCC3)ccc2[nH]1,3,0,-6,39,1,-5,nt,nt
CCCCC(=O)NC(=S)NNS(=O)(=O)c1ccccc1,-1,-1,2,-10,0,56*,-17,2
CC(=O)N(Cc1ccccc1C)c1cccc(C)c1C,9,nt,5,22,3,-3,nt,nt
CN(C)c1ccc2nc3ccc(=[N+](C)C)cc-3sc2c1,11,nt,8,-8,1,75*,128*,77*
COc1ccc(CCN2C(=O)CC(N3CCN(S(=O)(=O)c4ccccc4)CC3)C2=O)cc1OC (configuration not stated),1,nt,4,-19,-3,-5,nt,nt
